# Experimental data: publication PMC4040673 (Cell Death & Disease, 2014)
# Assays:
# CypA [1] = molecular target: CypA (Homo sapiens, UniProt P62937); experiment: SPR direct binding to immobilized CypA
# tAIF = experiment: SPR binding of peptides to tAIF; parameters: species or system mouse; conditions: direct binding to immobilized protein, applied concentration range
# HT-22 cells [2] = experiment: Intracellular Ca2+; type: cell-based, mouse; conditions: glutamate 12 h, Fluo-4; n = 8
# How it was run: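 Transfected HT-22 cells seeded in 96-well plates and grown 24 h, then treated with 2 mM glutamate for 12 h. Fluo-4 AM (5 μM) added to the medium for 30 min. After washing, fluorescence read on a plate reader at excitation 485 nm and emission 520 nm.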
# HT-22 cells [3] = experiment: Cell viability of glutamate-treated HT-22 cells in medium without Ca2+; type: cell-based, mouse; conditions: glutamate 2 mM, 12–14 h, n=4
# HT-22 cells [4] = experiment: Cell viability; type: cell-based, mouse; conditions: siRNA transfected (Lipofectamine-2000), glutamate 2 mM, 12 h
# How it was run: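 HT-22 cells seeded at 10 000 cells/well in 96-well plates, in DMEM with 10% heat-inactivated calf serum at 37 °C. siRNA transfected with Lipofectamine-2000, then exposed to 2 mM glutamate for 12 h. MTT at 0.5 mg/ml for 1 h; absorbance read at 570 nm with 630 nm reference. Controls set to 100%. At least three repeats, n=8 per condition.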
# HT-22 cells [5] = experiment: Real-time impedance; type: cell-based, mouse; conditions: siRNA transfected; glutamate 2 mM, ~15 h, n=8
# HT-22 cells [6] = experiment: Annexin-V-FITC/PI flow cytometry in glutamate-treated HT-22 cells; type: cell-based, mouse; conditions: siRNA transfected; glutamate 2 mM
# How it was run: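 HT-22 cells grown at 37 °C, 5% CO2 in DMEM with 10% heat-inactivated calf serum. Transfected with scrambled or mouse CypA siRNA (Lipofectamine-2000), then given 2 mM glutamate. Stained with Annexin-V-FITC/PI by kit and run on a FACScan: FITC excited at 488 nm, emission 530±40 nm; PI excited at 488 nm, emission 680±30 nm. Experiments repeated at least three times.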
# AIF = type: cell-based, mouse; conditions: peptide 50 μM or siRNA transfected; glutamate 2 mM, 12 h
# How it was run: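 HT-22 cells carried siRNA (Lipofectamine-2000) or 50 μM peptide (cationic lipid protein-transfection reagent) and were seeded on chamber slides. Exposed to 2 mM glutamate for 12–14 h. Fixed in 4% paraformaldehyde, permeabilised with 0.04% Triton X, and immunostained for AIF with Alexa 568/488 secondaries and DAPI. Imaged by confocal laser scanning with a 63× 1.4-NA oil objective.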
# CypA [7] = experiment: siRNA knockdown of CypA; type: cell-based, mouse; conditions: HT-22, RT-PCR and immunoblotting
# How it was run: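 HT-22 cells transfected with scrambled or mouse CypA siRNA (Lipofectamine-2000). One-step RT-PCR on total RNA, GAPDH as reference: cDNA step 60 °C 30 min, 95 °C 2 min, then 30 cycles of 95 °C 30 s, 57 °C 1 min, 70 °C 2 min. Lysates run on SDS-PAGE and blotted to PVDF. Primary antibody overnight at 4 °C, HRP secondary 1:2500, chemiluminescence; tubulin or actin as loading control.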
# [8] = tested on: isolated mitochondria from HT-22 cells; experiment: CCCP-induced depolarization / MPT pore opening in isolated HT-22 mitochondria; type: cell-based, mouse; conditions: 50 μM CCCP
# How it was run: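 Then treated with 50 μM CCCP protonophore. Δψm followed with 20 nM DiOC6(3) on a fluorescence plate reader. Measurements in triplicate, representative of at least three independent experiments.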
# Sequence of CypA (Homo sapiens, UniProt P62937) (P62937 whole entry): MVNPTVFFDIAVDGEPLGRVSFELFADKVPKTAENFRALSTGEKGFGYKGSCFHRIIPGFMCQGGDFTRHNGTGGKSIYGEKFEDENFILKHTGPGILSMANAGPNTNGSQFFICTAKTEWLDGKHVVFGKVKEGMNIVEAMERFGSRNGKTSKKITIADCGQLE
compound,measurement,setting,value
ILPEYLSNWTMEKVRREG [AIF(343–360)],affinity for CypA (in words),CypA [1],very weak affinity
same,fold lower affinity for CypA compared with AIF(370–394),CypA [1]; ratio of KD values,1000 fold
same,affinity to tAIF (in words),tAIF,No affinity to tAIF was detected
N[C@@H](CCC(=O)O)C(=O)O [Glutamate],intracellular Ca2+ concentration induced by glutamate,HT-22 cells [2],dose-dependent increase
siCypA: mouse siRNA targeting CypA: siCypAFw 5′-CUGAAUGGCUGGAUGGCAA-3′ and siCypARev 5′-UUGCCAUCCAGCCAUUCAG-3′ (chemistry not given here),protective effect combined with depletion of extracellular Ca2+,HT-22 cells [3],additive protective effects to depletion of extracellular Ca^2+
same,"protection against glutamate-induced cell death by siRNA, MTT",HT-22 cells [4],full protection
same,"protection against glutamate-induced cell death by siRNA, impedance",HT-22 cells [5],full protection
same,"protection against glutamate-induced cell death by siRNA, Annexin-V/PI",HT-22 cells [6],full protection
same,glutamate-induced nuclear translocation of AIF,AIF,very weak nuclear AIF staining
same,CypA expression after siRNA,CypA [7],significantly reduced
"N#CC(C#N)=NNc1cccc(Cl)c1 [CCCP, carbonyl cyanide m-chlorophenyl hydrazone]",loss of Δψm induced by CCCP,[8],strong loss of Δψm
